Source: PubChem BioAssay AID635 (SRMLSC, 2007)
About 40 (3%) of roughly 1,300 compounds were called active. The list is a sample of the results. Results with a measured potency or affinity are listed apart. A number with no mark means an inactive call. The rule behind the calls is not given here.

Assay: growth inhibition of wild-type E. coli BW25113 pool, dose response, OD615 (AID 635)
Details: pooled mutant strains; at 100 µM (top of the series)
Procedure, shortened: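 times: 20 h, 37 °C growth with compound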

SMILES | growth inhibition [%]
CC(C)(C)C(=O)Cn1c(=N)n(Cc2ccccc2)c2ccccc21 | 1.48
Cc1cc(C)c(C#N)c(SCC(=O)OC2CCCCC2)n1 | 4.58
CCOC(=O)c1cnc(-n2nc(C)cc2C)nc1NCc1ccccc1 | 0.66
Cc1ccc(C)c(SCC(=O)Nc2nnc(-c3ccccc3)o2)c1 | 6.77
O=c1c(-c2nc3ccccc3o2)c2oc3ccccc3n2c2ccccc12 | -2.69
O=C(CN(C(=O)CNC(=O)c1ccco1)c1ccc(Cl)c(Cl)c1)NC1CCCCC1 | 1.85
CCCN(CCC)S(=O)(=O)c1ccc(C(=O)Nc2nnc(-c3cccc(OC)c3)o2)cc1 | -1.14
OCCn1c(-c2ccc3c(c2)OCO3)csc1=Nc1ccccc1 | -0.74
COc1cccc(-c2cc(C(=O)N3CC4(C)CC3CC(C)(C)C4)no2)c1 (stereo not drawn) | 0.09
COc1cccc(NC(=O)N2CCN(c3cccc(C)c3C)CC2)c1 | -2.15
N#Cc1c(N)oc(-c2ccc3c(c2)OCO3)c1-c1ccc2c(c1)OCO2 | 1.41
Cc1cccc(NC(=O)CSc2nnc(-c3cc(C)n(-c4ccccc4)c3C)o2)c1C | 0.15
CCOc1cc(S(=O)(=O)n2cc(-c3ccc(F)cc3)c(N)n2)cc(OCC)c1OCC | -3.17
Cc1cc(N2CCCCC2)n2ncc(-c3ccccc3)c2n1 | 1.76
CCc1nc2sc3ccccc3c(=O)c2c(=O)n1Cc1ccco1 | 5.6
CCOC(=O)c1ccc(-n2[nH]c(-c3ccccc3)cc2=O)cc1 | -2.7
COC(=O)c1[nH]c2cccc(OC)c2c1NC(=O)CN1CC2(C)CC1CC(C)(C)C2 (stereo not drawn) | 1.93
CC(C)C(c1nnnn1C1CCCC1)N1c2ccccc2CC1C (stereo not drawn) | 0.18
O=C(NC1CCCCCCC1)c1ccccc1O | 0.38
CCN(C(=O)c1ccc(C(C)(C)C)cc1)c1nnc(Cn2nnc3ccccc32)s1 | 2.41
CCOC(=O)c1cn(CC)c2cc(N3CCCCC3)c(F)cc2c1=O | -1.4
O=C(c1ccc(COc2c(F)c(F)cc(F)c2F)o1)N1CCN(c2ccc(Cl)cc2)CC1 | -6.87
CCn1c(CNc2cccc(Cl)c2)nnc1SCC(=O)OC1CCCCC1 | 1.08
Cc1ccc2c(c1)NC(=O)C(CC(=O)NCCCN1CCN(c3cc(Cl)ccc3C)CC1)O2 (stereo not drawn) | 1.34
Cc1cccc(N(C)C(=O)c2cc3cc4ccc(C)cc4nc3o2)c1 | -7.96
c1ccc(-c2oc3ncnc(NCCCn4ccnc4)c3c2-c2ccccc2)cc1 | 13.2
CCOc1ccc(S(=O)(=O)Nc2cccc(Cl)c2)cc1 | 12.8

SMILES | growth inhibition [%]
O=C(Nc1nc(-c2ccccc2)cs1)c1cccs1 | -1.94
CCCCOn1c(C)c(C(=O)OCC)c2c3nonc3ccc21 | 2.87
CCOC(=O)C1CN(c2cc3c(cc2F)c(=O)c(C(=O)O)cn3CC)OC1C(=O)OCC (stereo not drawn) | 0.67
COc1ccccc1-c1noc(CCC(=O)Nc2cccc(C(F)(F)F)c2)n1 | 9.08
Cc1cc(=O)[nH]c(SCC(=O)Nc2nc(-c3ccccc3)cs2)n1 | 4.29
CC1=C(C(=O)OC2CCCCCCC2)C(c2cccc(O)c2)NC(=O)N1 (stereo not drawn) | 3.15
COc1ccc2nc(NC(=O)CSc3nnnn3C3CCCCC3)sc2c1 | 0.18
Brc1cc(Br)c2ncnc(N3CCCCC3)c2c1 | 1.95
CC(C)c1ccc(Nc2nc(NCc3ccco3)nc(N3CCOCC3)n2)cc1 | -1.77
O=c1c2c(nc3n1CCCCC3)-c1ccccc1CC21CCCC1 | -5.17
CN1/C(=C\C(=O)COc2ccc3c(c2)OCO3)C(C)(C)c2ccccc21 | -6.25
CCOC(=O)c1ccc(NC(=O)CCc2nc(-c3ccccc3Cl)no2)cc1 | -0.84
CCCCCC(=O)Nc1ccccc1N1CCN(c2ccccc2)CC1 | 1.48
Cc1ccc(C2C(S(C)(=O)=O)=C(O)C(=O)N2c2ccccc2)cc1 (stereo not drawn) (tested in a mixture with another compound) | 3.27
Cc1nc2c(C(=O)NCc3ccc4c(c3)OCO4)c[nH]n2c(=O)c1Cc1ccccc1F | 0.56
Cc1ccccc1OCCCN1C(=O)C(=O)c2cccc(C)c21 | -1.21
CCc1nc(N2CCCCC2)c2oc3ccccc3c2n1 | -3.08
Cc1ccc2c3c1C1(C(=O)N3C(C)(C)CC2C)C(C#N)=C(N)Oc2cc(O)ccc21 (stereo not drawn) | 4.82
COc1ccc(OCC(O)Cn2c(=N)n(Cc3ccccc3)c3ccccc32)cc1 (stereo not drawn) | 12.8
Cn1c(CSc2nc3ccccc3s2)nc2ccccc21 | -7.99
Cc1cccc(N2CCN(C(=O)C34CC5CC(CC(C5)C3)C4)CC2)c1C | 4.49
O=C(COc1ccccc1)Nc1nnc(-c2ccc(Cl)s2)o1 | 2.47
CCn1nc(-c2ccccc2)nc2c(=O)n(C)c(=O)nc1-2 | 1.94
Cc1ccc(Nc2nc(CSc3nnnn3-c3ccccc3)cs2)cc1 | -12.4
O=C(CCSc1nc(-c2ccco2)cc(C(F)(F)F)n1)N1CCCc2ccccc21 | -1.07
O=C(Nc1nc2n(n1)C(c1ccc(Cl)cc1)CC(c1ccc(Cl)cc1)N2)c1ccco1 (stereo not drawn) | 9.43
